The assay in a line: Cytotoxicity against human EC109 cells at 50 ug/ml after 48 hrs by MTT assay. The conditions noted are these: ECa-109, 48 h. Format: functional. Put shortly: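 EC109 cells grown in RPMI-1640 with 10% fetal calf serum, penicillin and streptomycin at 37 °C in 5% CO2. Seeded at 7000 cells/well; compound diluted in medium added next day for 48 h. MTT (0.5 mg/mL in PBS) then added for a further 4 h, formazan dissolved in DMSO, absorbance read at 570 nm.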
On the technique in general: Formazan colour is commonly taken as a measure of viable cells.

Structures are written as SMILES.

For the compound `C[C@]12C[C@@H](O)[C@H]3[C@@H]([C@H](O)C=C4C[C@@H](O)CC[C@@]43C)[C@@H]1CC[C@@H]2C(=O)/C=C/c1ccc(F)cc1`, testing at 50 µg/mL gave an inhibition of 76.8%.

With `COc1ccc(/C=C/C(=O)[C@H]2CC[C@H]3[C@H]4[C@H]([C@H](O)C[C@]23C)[C@@]2(C)CC[C@H](O)CC2=C[C@H]4O)cc1`, the inhibition – broadly, how much of the control response was suppressed – at 50 µg/mL is 55.3%. In the case of `C[C@]12C[C@@H](O)[C@H]3[C@@H]([C@H](O)C=C4C[C@@H](O)CC[C@@]43C)[C@@H]1CC[C@@H]2C(=O)/C=C/c1cccc([N+](=O)[O-])c1` it was 72.4%; in that of `C[C@]12C[C@@H](O)[C@H]3[C@@H]([C@H](O)C=C4C[C@@H](O)CC[C@@]43C)[C@@H]1CC[C@@H]2C(=O)/C=C/c1ccc(Cl)cc1`, 80.2%; in that of `C[C@]12C[C@@H](O)[C@H]3[C@@H]([C@H](O)C=C4C[C@@H](O)CC[C@@]43C)[C@@H]1CC[C@@H]2C(=O)/C=C/c1cccc(Cl)c1`, 76.4%. With `COc1ccccc1/C=C/C(=O)[C@H]1CC[C@H]2[C@H]3[C@H]([C@H](O)C[C@]12C)[C@@]1(C)CC[C@H](O)CC1=C[C@H]3O` the figure was 47.4%; with `C[C@]12C[C@@H](O)[C@H]3[C@@H]([C@H](O)C=C4C[C@@H](O)CC[C@@]43C)[C@@H]1CC[C@@H]2C(=O)/C=C/c1ccc(N)cc1`, 50.2%; with `COc1cc(OC)c(/C=C/C(=O)[C@H]2CC[C@H]3[C@H]4[C@H]([C@H](O)C[C@]23C)[C@@]2(C)CC[C@H](O)CC2=C[C@H]4O)c(OC)c1`, 35.3%. Turning to `CC(=O)[C@H]1CC[C@H]2[C@H]3[C@H]([C@H](O)C[C@]12C)[C@@]1(C)CC[C@H](O)CC1=C[C@H]3O`, the inhibition at 50 µg/mL is 21.7%.

As to `C[C@]12C[C@@H](O)[C@H]3[C@@H]([C@H](O)C=C4C[C@@H](O)CC[C@@]43C)[C@@H]1CC[C@@H]2C(=O)/C=C/c1ccc(O)cc1`, testing at 50 µg/mL gave an inhibition of 45.7%.

Regarding `C[C@]12C[C@@H](O)[C@H]3[C@@H]([C@H](O)C=C4C[C@@H](O)CC[C@@]43C)[C@@H]1CC[C@@H]2C(=O)/C=C/c1ccccc1`, the inhibition at 50 µg/mL came out at 59.8%.

Compound `CN(C)c1ccc(/C=C/C(=O)[C@H]2CC[C@H]3[C@H]4[C@H]([C@H](O)C[C@]23C)[C@@]2(C)CC[C@H](O)CC2=C[C@H]4O)cc1` returned an inhibition at 50 µg/mL of 39%.

Compound `C=C1C(=O)[C@]23[C@H](O)[C@H]1CC[C@H]2[C@@]12CO[C@]3(O)[C@@H](O)[C@@H]1C(C)(C)CC[C@@H]2O` [ORIDONIN] displayed an inhibition at 50 µg/mL of 94.7%. With `CC(=O)[C@H]1CC[C@H]2[C@@H]3CC=C4C[C@@H](O)CC[C@]4(C)[C@H]3CC[C@]12C` [PREGNENOLONE] the figure was 13.6%.
